From ChEMBL document CHEMBL1139324, “Chemical modification and biological evaluation of new semisynthetic derivatives of 28,29-Didehydronystatin A1 (S44HP), a genetically engineered antifungal polyene macrolide antibiotic” (J Med Chem, 2009)
In brackets after ≈: the same amount, converted by molar mass.

Legend:
Format in all cases: functional
Candida albicans = assay: Antifungal activity against Candida albicans ATCC 14053 after 48 hrs by broth microdilution method; settings: ATCC 14053, 48 h
How it was run: (§1)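 Yeast susceptibility by broth microdilution per NCCLS M27-A in 96-well plates. MIC is the lowest concentration inhibiting growth. Where repeat runs fully coincided, a single value is reported.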

Vanrija humicola = assay: Antifungal activity against Cryptococcus humicolus ATCC 9949 after 48 hrs by broth microdilution method; settings: ATCC 9949, 48 h; how it was run: as §1
Fusarium oxysporum = assay: Antifungal activity against Fusarium oxysporum VKM F-140 after 48 hrs by broth microdilution method
How it was run: (§2)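 Susceptibility of filamentous fungi (molds) by broth microdilution per NCCLS M38-A in 96-well microplates. The MIC is read as the lowest inhibitory concentration. It is given as one number when replicate data fully agreed.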

Aspergillus niger = assay: Antifungal activity against Aspergillus niger ATCC 16404 after 48 hrs by broth microdilution method; settings: ATCC 16404, 48 h; how it was run: as §2

Row | SMILES | MIC (Candida albicans) | MIC (Vanrija humicola) | MIC (Fusarium oxysporum) | MIC (Aspergillus niger)
1 | COC(=O)[C@@H](NC(=O)[C@H]1[C@@H]2C[C@@H](O[C@H]3O[C@@H](C)[C@H](O)[C@@H](N)[C@H]3O)/C=C/C=C/C=C/C=C/C=C/C=C/C=C/[C@H](C)[C@@H](O)[C@@H](C)[C@H](C)OC(=O)C[C@H](O)C[C@H](O)C[C@H](O)CC[C@@H](O)[C@H](O)C[C@](O)(C[C@@H]1O)O2)C(C)C | 2 µg/mL (≈ 1.93 µM) | 2 µg/mL (≈ 1.93 µM) | 8 µg/mL (≈ 7.71 µM) | 4 µg/mL (≈ 3.86 µM)
2 | COC(=O)[C@H](C)NC(=O)[C@H]1[C@@H]2C[C@@H](O[C@H]3O[C@@H](C)[C@H](O)[C@@H](N)[C@H]3O)/C=C/C=C/C=C/C=C/C=C/C=C/C=C/[C@H](C)[C@@H](O)[C@@H](C)[C@H](C)OC(=O)C[C@H](O)C[C@H](O)C[C@H](O)CC[C@@H](O)[C@H](O)C[C@](O)(C[C@@H]1O)O2 | 2 µg/mL (≈ 1.98 µM) | 2 µg/mL (≈ 1.98 µM) | 8 µg/mL (≈ 7.93 µM) | 4 µg/mL (≈ 3.96 µM)
3 | C[C@@H]1[C@H](O)[C@@H](C)/C=C/C=C/C=C/C=C/C=C/C=C/C=C/[C@H](O[C@H]2O[C@@H](C)[C@H](O)[C@@H](NCc3ccc(N(C)C)cc3)[C@H]2O)C[C@@H]2O[C@](O)(C[C@@H](O)[C@H](O)CC[C@@H](O)C[C@@H](O)C[C@@H](O)CC(=O)O[C@H]1C)C[C@H](O)[C@H]2C(=O)O | 2 µg/mL (≈ 1.89 µM) | 2 µg/mL (≈ 1.89 µM) | > 16 µg/mL | 4 µg/mL (≈ 3.78 µM)
4 | C[C@@H]1[C@H](O)[C@@H](C)/C=C/C=C/C=C/C=C/C=C/C=C/C=C/[C@H](O[C@H]2O[C@@H](C)[C@H](O)[C@@H](NCc3ccccc3S(=O)(=O)O)[C@H]2O)C[C@@H]2O[C@](O)(C[C@@H](O)[C@H](O)CC[C@@H](O)C[C@@H](O)C[C@@H](O)CC(=O)O[C@H]1C)C[C@H](O)[C@H]2C(=O)O | 4 µg/mL (≈ 3.66 µM) | 4 µg/mL (≈ 3.66 µM) | > 16 µg/mL | 4 µg/mL (≈ 3.66 µM)
5 | C[C@@H]1[C@H](O)[C@@H](C)/C=C/C=C/C=C/C=C/C=C/C=C/C=C/[C@H](O[C@H]2O[C@@H](C)[C@H](O)[C@@H](N)[C@H]2O)C[C@@H]2O[C@](O)(C[C@@H](O)[C@H](O)CC[C@@H](O)C[C@@H](O)C[C@@H](O)CC(=O)O[C@H]1C)C[C@H](O)[C@H]2C(=O)N(C)CC(O)C(O)C(O)C(O)CO (some centres not stated) | 4 µg/mL (≈ 3.63 µM) | 4 µg/mL (≈ 3.63 µM) | > 16 µg/mL | 4 µg/mL (≈ 3.63 µM)

Further compounds by falling MIC (Candida albicans), results first:

Row | MIC (Candida albicans) | MIC (Vanrija humicola) | MIC (Fusarium oxysporum) | MIC (Aspergillus niger) | SMILES
6 | 8 µg/mL (≈ 7.6 µM) | 8 µg/mL (≈ 7.6 µM) | > 16 µg/mL | 16 µg/mL (≈ 15.2 µM) | C[C@@H]1[C@H](O)[C@@H](C)/C=C/C=C/C=C/C=C/C=C/C=C/C=C/[C@H](O[C@H]2O[C@@H](C)[C@H](O)[C@@H](NC(=O)C(N)CCCCN)[C@H]2O)C[C@@H]2O[C@](O)(C[C@@H](O)[C@H](O)CC[C@@H](O)C[C@@H](O)C[C@@H](O)CC(=O)O[C@H]1C)C[C@H](O)[C@H]2C(=O)O (some centres not stated)
7 | 4 µg/mL (≈ 3.96 µM) | 4 µg/mL (≈ 3.96 µM) | 16 µg/mL (≈ 15.8 µM) | 4 µg/mL (≈ 3.96 µM) | C[C@@H]1[C@H](O)[C@@H](C)/C=C/C=C/C=C/C=C/C=C/C=C/C=C/[C@H](O[C@H]2O[C@@H](C)[C@H](O)[C@@H](N)[C@H]2O)C[C@@H]2O[C@](O)(C[C@@H](O)[C@H](O)CC[C@@H](O)C[C@@H](O)C[C@@H](O)CC(=O)O[C@H]1C)C[C@H](O)[C@H]2C(=O)NC(C)(CO)CO
8 | 4 µg/mL (≈ 3.78 µM) | 4 µg/mL (≈ 3.78 µM) | 8 µg/mL (≈ 7.57 µM) | 4 µg/mL (≈ 3.78 µM) | C[C@@H]1[C@H](O)[C@@H](C)/C=C/C=C/C=C/C=C/C=C/C=C/C=C/[C@H](O[C@H]2O[C@@H](C)[C@H](O)[C@@H](N)[C@H]2O)C[C@@H]2O[C@](O)(C[C@@H](O)[C@H](O)CC[C@@H](O)C[C@@H](O)C[C@@H](O)CC(=O)O[C@H]1C)C[C@H](O)[C@H]2C(=O)NC1C2CC3CC(C2)CC1C3 (some centres not stated)
